Data on eleven compounds can be found in paper PMC7116464 (Biochemical pharmacology, 2019).

Assay [1] relates to Leishmania tarentolae promastigotes (LtP). It is filed as cell-based. Conditions: for influence on the antileishmanial action (IC50) of Asc and Art: PIH 100 µM, SnMP 50 µM, CrMP 50 µM, NAC 2 mM, LtP in YEM/PBS with 6 µM hemin; for IC50: Leishmania tarentolae, read-out: IC50 in the absence of additional inhibitors.
The test system is the same in assay [2]. In words: Viability assay of LtP. The format is cell-based. Conditions: calculated from IC50, J774/IC50, LtP.
For assay [3], the system named is J774 macrophages. In words: Viability assay of J774 cells. The format is cell-based, murine. Conditions: Mus musculus, J774, read-out: IC50 J774. The method in brief: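 J774A.1 macrophages seeded at 1 × 10^5/mL in DMEM/10% FCS and allowed to attach for 24 h (37 °C, 5% CO2). Wells washed with PBS and refilled with medium. Compounds added from 25 or 200 µM in five 1:5 serial dilutions, triplicate. After 24 h, 20 µM resazurin (final) added for 4 h; fluorescence read at ex 560/em 590 nm.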

The subject of assay [4] is HO-like activity in LtP homogenates. In words: Heme oxygenase-like activity. It is filed as biochemical, Leishmania tarentolae.
In assay [5] the test system is Leishmania tarentolae promastigotes (LtP). In words: Metal. It is filed as cell-based. Conditions: 0 - 3 days; for iron content in LtP: 10 µM SnMP or 1 µM ZnPP, ICP-OES. The method, boiled down: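 Promastigotes (3.6 × 10^7/mL at day 0, OD600 0.3) grown in medium alone, with 10 µM SnMP or with 1 µM ZnPP for 0–3 days at 27 °C. After acid digestion (final 2 h at 75 °C), Fe measured by ICP-OES against 0.01–10 ppm standards. Sn measured by ICP-MS (120Sn, 0.1–100 ppb standards, isotope-corrected) after further 3-fold dilution. Results given as amol/cell.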

Assay [6] concerns labile iron pool (LIP) in LtP. In words: Low temperature EPR spectroscopy of the labile iron pool in LtP. It is filed as cell-based, Leishmania tarentolae. Particulars: 1 mM EP, 1 h at 26 °C, EPR at 77 K.
Assay [7] concerns splenic parasite burden. Conditions: Art orally 25 mg/kg body weight vs SAG 20 mg/kg body weight; cited from earlier work.
Assay [8] relates to hemin degradation in LtP homogenates and SGF/MCF fractions. In words: Hemin degradation in LtP homogenates and SGF/MCF subfractions by HPLC. The format is biochemical, Leishmania tarentolae. Conditions: 40 µM ZnPP, 7 µM hemin, 0, 2 or 4 h at 26 °C. The method in brief:
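LtP homogenates from hypo-osmotic lysis and freeze–thaw (37 mg protein/mL), or pooled SGF/MCF pellets from differential centrifugation (3.7 mg protein/mL). Samples diluted in phosphate buffer pH 7.4 with 7 µM hemin plus 1.1 mM NADPH or 40 µM ZnPP; 0, 2 or 4 h at 26 °C. Hemin followed by HPLC-UV, normalised to 0 h; mean ± SD, n = 3.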

Setting [9] is: SnMP or CrMP 38 µM, 77 µM, hemin 6.67 µM, NADPH 1 mM, RLS, 27 °C, 30 min.

`CC(=O)N[C@@H](CS)C(=O)O` [NAC, N-acetylcysteine]: in assay [1], the “influence on the antileishmanial action (IC50) of Asc and Art” value (from here on “influence on the antileishmanial action”) is “inhibited the action of Asc and even stronger that of Art”.
With `C[C@H]1[C@@H](O)O[C@@H]2O[C@@]3(C)CC[C@H]4[C@H](C)CC[C@@H]1[C@@]24OO3` [DHA, dihydroartemisinin], in assay [2], the “IC50, J774/IC50, LtP (selectivity index)” value is 20. In addition, the IC50 (in general, the concentration that inhibits the measured activity by half) in assay [3] is 14.8 ± 6.49 µM.
For `N=C(N)c1ccc(OCCCCCOc2ccc(C(=N)N)cc2)cc1` [Pen, pentamidine isethionate], in that order: 15 and 12.3 ± 3.96 µM.
Consider `C[C@H]1[C@H](OC(=O)CCC(=O)O)O[C@@H]2O[C@@]3(C)CC[C@H]4[C@H](C)CC[C@@H]1[C@@]24OO3` [Arsu, artesunate], for which the “IC50, J774/IC50, LtP (selectivity index)” value in assay [2] is 9. Also, in assay [3], the 50% inhibitory concentration (IC50) came out at 16.9 ± 5.2 µM.
The matching figures for `C[C@@H]1CC[C@H]2[C@@H](C)C(=O)O[C@@H]3O[C@@]4(C)CC[C@@H]1[C@]32O4` [DeoxyArt, deoxyartemisinin]: 1 and more than 200 µM.
Turning to Tin mesoporphyrin [SnMP], in assay [4] (setting [9]), the “HO-like activity (bilirubin formation)” value is given as “inhibit this HO-like activity”. Further, in assay [5], the “iron content in LtP” value is listed as “almost identical over several days”. The “Sn accumulation in LtP” value in assay [5] (10 µM SnMP, ICP-MS) is reported as “taken up into LtP”. Also, the “influence on the antileishmanial action” value in assay [1] is “inhibited the antileishmanial activity of Art stronger than that of Asc”.
With `Cc1ncc(CO)c(/C=N/NC(=O)c2ccncc2)c1O` [PIH, Pyridoxal isonicotinoyl hydrazone], in assay [1], the “influence on the antileishmanial action” value was “non-selectively inhibited the action of both Asc and Art in a similar fashion”.
Regarding `C[C@@H]1CC[C@H]2[C@@H](C)C(=O)O[C@@H]3O[C@@]4(C)CC[C@@H]1[C@]32OO4` [Art, artemisinin], the “HO-like activity (bilirubin formation)” value in assay [4] (Art 500 µM in the presence of catalase 2520 U/mL) is “inhibited the HO-like activity in LtP homogenates”. In assay [6], the “influence on the redox state of the LIP (apparent Fe3+)” value is listed as “influences the redox state of the LIP in LtP to a much lesser extent than Asc”. Also, in assay [7], the splenic parasite burden result was “reduce the splenic parasite burden slightly more than sodium antimony gluconate (SAG)”. The values for the IC50 in assay [1] and in assay [3] were 2.96 ± 0.71 µM and 192 ± 41.1 µM, respectively.
Consider `CC(C)C12C=CC(C)(CC1)OO2` (centres unmarked) [Asc, Ascaridole], for which the “IC50, J774/IC50, LtP (selectivity index)” value in assay [2] is 7. For the same compound, the 50% inhibitory concentration (IC50) in assay [1] was determined as 28.3 ± 6.7 µM; in assay [3], 202 ± 38.2 µM.
Turning to `C=CC1=C(C)c2cc3[n-]c(cc4nc(cc5[n-]c(cc1n2)c(C)c5C=C)C(C)=C4CCC(=O)O)c(CCC(=O)O)c3C.[Zn+2]` [ZnPP, zinc protoporphyrin], the “iron content in LtP” value in assay [5] is “small decline but no total inhibition of iron import into LtP”. In assay [8], the hemin degradation result is listed as “strongly inhibited”.
Turning to chromium mesoporphyrin [CrMP], the “HO-like activity (bilirubin formation)” value in assay [4] (setting [9]) is given as “inhibit this HO-like activity”. Further, the “influence on the antileishmanial action” value in assay [1] was “inhibited the antileishmanial activity of Art stronger than that of Asc”.
